The campaign covered roughly 2,900 compounds. About 1,900 (66%) were called active.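 Rule for the calls: active = mean inhibition across replicates above the hit cutoff set in the primary screen (cut at about 8.5% in these data); inactive = the rest.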 So high a share suggests a set chosen from earlier hits. A selection follows.

Broadly, the inhibition is the relative decrease from the control value, in per cent.

Disintegrin and metalloproteinase domain-containing protein 17 (Homo sapiens), sequence (P78536 215-824 limits assumed): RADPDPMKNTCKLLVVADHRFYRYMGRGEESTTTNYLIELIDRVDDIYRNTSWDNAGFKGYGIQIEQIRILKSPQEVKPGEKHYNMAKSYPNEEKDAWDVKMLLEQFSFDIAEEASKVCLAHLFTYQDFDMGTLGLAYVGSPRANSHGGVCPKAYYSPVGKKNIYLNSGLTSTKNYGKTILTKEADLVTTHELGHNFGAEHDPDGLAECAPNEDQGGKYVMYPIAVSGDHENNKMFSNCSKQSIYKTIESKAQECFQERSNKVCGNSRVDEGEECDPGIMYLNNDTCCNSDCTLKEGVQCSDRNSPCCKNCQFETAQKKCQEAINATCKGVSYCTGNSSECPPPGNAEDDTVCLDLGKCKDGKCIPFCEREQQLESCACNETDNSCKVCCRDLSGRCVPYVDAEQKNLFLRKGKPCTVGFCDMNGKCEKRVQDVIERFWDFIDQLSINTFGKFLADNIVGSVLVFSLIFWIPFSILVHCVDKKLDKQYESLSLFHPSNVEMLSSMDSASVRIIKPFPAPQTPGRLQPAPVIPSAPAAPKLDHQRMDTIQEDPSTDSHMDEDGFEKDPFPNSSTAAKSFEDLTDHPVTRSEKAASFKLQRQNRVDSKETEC

The assay deals with Disintegrin and metalloproteinase domain-containing protein 17 (Homo sapiens) (UniProt P78536). Nature of the assay: inhibition of human ADAM17 protease activity – biochemical, QFRET peptide cleavage, confirmation (AID 743257).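 Note: 0% = DMSO wells and 100% = marimastat wells.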 As to conditions: recombinant ADAM17, EDANS/DABCYL QFRET peptide cleavage; at 6.95 µM; hits give high values. Put shortly:
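Assay system – human ADAM17 enzyme, FRET peptide cleavage · Read-out – percent inhibition · Schedule – 30 min preincubation, 3 h reaction · Buffer or medium – 50 mM HEPES buffer, pH 7.5, with 0.01% Brij · Controls – DMSO wells and 1 µM marimastat wells as references · Measured by – fluorescence at ex 359 nm, em 460 nm · Dosing – 6.95 µM compound, single dose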
Regarding `O=C1NC(=O)C(c2ccc(Cl)cc2)N1` (stereo not given), the inhibition is 13.7% (active).

As for `Cc1ccc(NC(=S)NNC(=O)CSc2nnc(SCc3ccccc3Cl)s2)cc1`, the inhibition is 13.7% (active).

Consider `N#C/C(=C/c1ccc(N2CCCCC2)o1)C(=O)NCCc1c[nH]c2ccccc12`, for which the inhibition was 10.2% (active).

Regarding `Cc1cc(NC(=O)CN2C(=O)NC(CC(C)C)C2=O)no1` (stereo not given), the inhibition is 15.1% (active).

With `CC(C)N(C(=O)[C@H]1C[C@H](CC(=O)NC(C)(C)C)C(=O)N2CCc3c([nH]c4ccc(Cl)cc34)[C@]12C)C(C)C`, the inhibition is 8.88% (active).

Regarding `Cc1ccc(/C=N/NC(=O)CSc2nc3ccccc3o2)cc1`, the inhibition was 6% (inactive).

As for `CC1(Cc2cccc(C#N)c2)C(=O)Nc2ccc(-c3cccc(C(F)(F)F)c3)cc21` (stereo not given), the inhibition is 16.4% (active).

For `Cc1ccc(S(=O)(=O)N2CCN(C(=O)COC(=O)c3c(C)cc(C)cc3C)CC2)c(C)c1`, the inhibition is 9.17% (active).

As for `O=C(C[C@H]1C(=O)N(c2ccc(F)c(F)c2)C[C@@H]1Cc1ccccc1)Nc1ccccc1`, the inhibition was 14.1% (active).

With `C[C@@H]1CN([C@H](C)CO)C(=O)c2cc(-c3ccc(F)cc3)cnc2O[C@H]1CN(C)C(=O)c1ccc(F)cc1`, the inhibition was 8.52% (inactive).

On to `NNC(=O)C1CCCn2c1nc1sc3c(c1c2=O)CCCC3` (stereo not given), for which the inhibition was 1.06% (inactive).

Consider `CC(C)Oc1cc(F)ccc1-c1cc(C(=O)Nc2cccc(Cl)c2)[nH]n1`, for which the inhibition is 14.6% (active).

As for `CCOc1ccccc1CNS(=O)(=O)c1cc(-c2cc(C)no2)ccc1C`, the inhibition is 3.8% (inactive).

In the case of `O=C(CSCc1ccc(Br)cc1)Nc1ccc(S(=O)(=O)N2CCCCCC2)cc1`, the inhibition is 12.6% (active).

With `CCCN(CC(=O)NC(=O)NC1CCCCC1)CC(=O)Nc1cc(Cl)ccc1Cl`, the inhibition was 17.5% (active).

On to `Cc1ccccc1C(=O)Nc1ccccc1Sc1ccccc1`, for which the inhibition was 8.42% (inactive).

For `COc1cc(NC(=O)CCS(=O)(=O)c2ccc3c(c2)oc(=O)n3C)cc(OC)c1`, the inhibition is 6.47% (inactive).

As to `COc1ccc(-c2cc(C3CCN(c4ncccc4[N+](=O)[O-])CC3)[nH]n2)cc1`, the inhibition was 13.2% (active).

In the case of `COc1cccc(NC(=O)C2C(c3ccccc3)C2(Cl)Cl)c1` (stereo not given), the inhibition was 19.5% (active).

Turning to `COC(C(=O)Nc1ccc(S(=O)(=O)Nc2ccc(C)c(C)c2)cc1)c1ccccc1` (stereo not given), the inhibition was 13.7% (active).

With `CN(C)S(=O)(=O)c1cccc(NC(=O)COC(=O)C2(c3ccccc3F)CCCC2)c1`, the inhibition is 14.1% (active).

Regarding `NS(=O)(=O)c1ccc(NC(=O)COC(=O)C2(c3ccc(F)cc3)CCCC2)cc1`, the inhibition is 14.4% (active).

`O=C(Cc1ccc(Cl)c(Cl)c1)Nc1ccc(SC(F)F)cc1`: the inhibition is 25.1% (active).

`CC(C)(C)OC(=O)N1CCC(NC(=O)c2[nH]cnc2C(=O)N[C@@H](Cc2ccccc2)C(=O)OCc2ccccc2)CC1`: the inhibition was 22.4% (active).

Turning to `CN(C(=O)c1cccc(NC(=O)Cc2cccc([N+](=O)[O-])c2)c1)C1CCCCC1`, the inhibition was 8.38% (inactive).

For `CCc1cccc(NC(=O)COC(=O)C2CCN(c3ccc(C(F)(F)F)cn3)CC2)c1`, the inhibition is 16.5% (active).

In the case of `CCOc1ccc(N2C(=O)CC(N(CCc3ccc(OC)c(OC)c3)C(=S)Nc3ccccc3)C2=O)cc1` (stereo not given), the inhibition was 2.05% (inactive).

Regarding `Clc1ccc(C(Cn2ccnc2)OCc2ccsc2Cl)c(Cl)c1` (stereo not given), the inhibition is 9.7% (active).

`Cc1cc(C)cc(NC(=S)NCCc2c[nH]c3ccccc23)c1`: the inhibition was 8.25% (inactive).

As for `O=C(CSc1nnc(Nc2ccccc2)s1)Nc1cccnc1Cl`, the inhibition is 4.72% (inactive).

The record behind these values is PubChem BioAssay AID743257 (The Scripps Research Institute Molecular Screening Center, 2014).
